From ChEMBL document CHEMBL1134856, “SAR of 2,6-diamino-3,5-difluoropyridinyl substituted heterocycles as novel p38MAP kinase inhibitors” (Bioorg Med Chem Lett, 2002)

Columns and labels:
[1] = biological target: Mitogen-activated protein kinase 14 (Mus musculus, UniProt P47811); test: […] inhibition of murine Mitogen-activated protein kinase p38 alpha activity, GST-ATF-2 as substrate in the presence of 120 uM ATP
Outline: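 Phosphorylated His-tagged p38α MAP kinase of murine origin was used at 10 ng/well. Immobilised GST-ATF-2 served as substrate, with 120 μM cold ATP.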

[2] = biological target: T1, Prostaglandin G/H synthase 1 (Ovis aries, UniProt P05979); test: […] inhibition of ram seminal vesicle Prostaglandin G/H synthase 1 activity by determining PGE-2 by RIA
T1 sequence (P05979 whole entry): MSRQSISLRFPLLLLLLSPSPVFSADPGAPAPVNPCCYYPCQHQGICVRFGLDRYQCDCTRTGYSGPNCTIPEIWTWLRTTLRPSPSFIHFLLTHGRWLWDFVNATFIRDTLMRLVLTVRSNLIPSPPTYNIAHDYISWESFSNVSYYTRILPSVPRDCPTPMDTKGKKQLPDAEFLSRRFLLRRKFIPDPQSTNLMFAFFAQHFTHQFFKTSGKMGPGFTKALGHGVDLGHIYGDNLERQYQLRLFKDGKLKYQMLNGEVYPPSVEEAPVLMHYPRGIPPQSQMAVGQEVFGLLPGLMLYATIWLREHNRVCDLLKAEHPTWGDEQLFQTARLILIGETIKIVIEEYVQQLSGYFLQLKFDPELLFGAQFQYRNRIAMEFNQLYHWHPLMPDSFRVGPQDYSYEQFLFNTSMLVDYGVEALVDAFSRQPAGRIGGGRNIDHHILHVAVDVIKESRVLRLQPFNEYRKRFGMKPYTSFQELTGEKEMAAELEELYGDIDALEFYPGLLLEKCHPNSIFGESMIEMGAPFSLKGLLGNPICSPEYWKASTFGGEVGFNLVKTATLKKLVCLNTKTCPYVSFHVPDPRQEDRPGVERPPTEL

[3] = tested on: PBMC; test: Inhibition of LPS-stimulated TNF-alpha release from human peripheral blood mononuclear cells; type: functional, cell-based
Outline: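 Human peripheral blood mononuclear cells from healthy volunteers were incubated with inhibitor and stimulated with LPS/IFN-γ for 3 h. TNF-α in the supernatants was determined by ELISA.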

[4] = tested on: Mus musculus; test: Inhibition of LPS induced TNF-alpha release in mice at 10 mg/kg peroral dose; type: functional; conditions: route oral
Outline: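 Female OF1 mice, 8 weeks old, received compound by oral gavage in DMSO/corn oil. One hour after dosing, LPS (20 mg/kg) was given iv. Blood was collected 1 h later, and plasma TNF-α was measured by mouse-specific ELISA.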

[5] = tested on: Rattus norvegicus; test: Tested for inhibition of swelling in adjuvant induced arthritis rat at 25 mg/kg per orally; Toxic; type: functional; conditions: po
Outline: (§1)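 Adjuvant-induced arthritis: female Wistar rats were immunised with Mycobacterium tuberculosis on day 0. They were dosed orally at 2 × 25 mg/kg per day from day 14 to day 20. Joint swelling was measured on day 20.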

[6] = tested on: Rattus norvegicus; test: Tested for inhibition of swelling in adjuvant induced arthritis rat at 25 mg/kg per orally; type: functional; conditions: route oral; outline: as §1
[7] = Tested for the Cmax in rat at 10 mg/kg per orally; type: ADME, organism-based; set-up: dose 10 mg/kg, route oral; conditions: in vivo, po
[8] = Tested for the bioavailability in rat; type: ADME, organism-based; conditions: in vivo
[9] = Tested for the half life in rat; type: ADME, organism-based; conditions: in vivo
[10] = species: Homo sapiens; test: Inhibition of LPS-stimulated TNF-alpha release from human whole blood; type: functional
[11] = tested on: Rattus norvegicus; test: Tested for inhibition of swelling in adjuvant induced arthritis rat at 25 mg/kg perorally b.i.d.; type: functional; conditions: route oral; outline: as §1
[12] = species: Rattus norvegicus; test: Tested for inhibition of paw swelling in collagen induced arthritis in rat, perorally b.i.d.; type: functional; conditions: oral
Outline: (§2)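 Female WAGxBUF/F1 rats were immunised intradermally with bovine nasal septum type II collagen in Freund's incomplete adjuvant; swelling began about 10 days later. Oral dosing, once or twice daily, started on day 13 and continued for 10 days. Read-out was paw swelling, with ED50 values reported.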

[13] = species: Rattus norvegicus; test: Tested for inhibition of paw swelling in collagen induced arthritis in rat, perorally q.d.; type: functional; conditions: po; outline: as §2
[14] = tested on: Rattus norvegicus; test: Dose-dependent protective activity at 10 mg/kg (po, b.i.d.) in loss of proteoglycans in hind paws of CIA-rats; type: functional
[15] = tested on: Rattus norvegicus; test: Dose-dependent protective activity at 10 mg/kg (po, b.i.d.) on bone apposition in hind paws of CIA-rats; type: functional
[16] = tested on: Rattus norvegicus; test: Dose-dependent protective activity at 10 mg/kg (po, b.i.d.) on cartilage damage in hind paws of CIA-rats; type: functional
[17] = tested on: Rattus norvegicus; test: Dose-dependent protective activity at 10 mg/kg (po, b.i.d.) on infiltration of cells in hind paws of CIA-rats; type: functional
[18] = tested on: Rattus norvegicus; test: Dose-dependent protective activity at 3 mg/kg (po, b.i.d.) in loss of proteoglycans in hind paws of CIA-rats; type: functional
[19] = tested on: Rattus norvegicus; test: Dose-dependent protective activity at 3 mg/kg (po, b.i.d.) on bone apposition in hind paws of CIA-rats; type: functional
[20] = tested on: Rattus norvegicus; test: Dose-dependent protective activity at 3 mg/kg (po, b.i.d.) on cartilage damage in hind paws of CIA-rats; type: functional
[21] = tested on: Rattus norvegicus; test: Dose-dependent protective activity at 3 mg/kg (po, b.i.d.) on infiltration of cells in hind paws of CIA-rats; type: functional
[22] = tested on: Rattus norvegicus; test: Dose-dependent protective activity at 30 mg/kg (po, b.i.d.) in loss of proteoglycans in hind paws of CIA-rats; type: functional
[23] = tested on: Rattus norvegicus; test: Dose-dependent protective activity at 30 mg/kg (po, b.i.d.) on bone apposition in hind paws of CIA-rats; type: functional
[24] = tested on: Rattus norvegicus; test: Dose-dependent protective activity at 30 mg/kg (po, b.i.d.) on cartilage damage in hind paws of CIA-rats; type: functional
[25] = tested on: Rattus norvegicus; test: Dose-dependent protective activity at 30 mg/kg (po, b.i.d.) on infiltration of cells in hind paws of CIA-rats; type: functional
[26] = species: Rattus norvegicus; test: Inhibition of LPS induced TNF-alpha release in rats; type: functional

Mitogen-activated protein kinase 14, sequence (P47811 whole entry): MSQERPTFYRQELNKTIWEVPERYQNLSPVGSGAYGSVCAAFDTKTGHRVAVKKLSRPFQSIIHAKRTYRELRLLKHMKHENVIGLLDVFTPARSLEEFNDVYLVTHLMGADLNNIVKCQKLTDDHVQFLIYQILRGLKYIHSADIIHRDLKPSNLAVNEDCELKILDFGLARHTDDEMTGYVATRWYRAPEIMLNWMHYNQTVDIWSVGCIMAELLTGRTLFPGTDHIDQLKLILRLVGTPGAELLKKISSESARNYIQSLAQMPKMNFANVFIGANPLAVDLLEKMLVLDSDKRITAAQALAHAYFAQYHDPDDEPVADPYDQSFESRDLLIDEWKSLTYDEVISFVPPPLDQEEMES

Row | SMILES | IC50 [1] [nM] | IC50 [2] [nM] | IC50 [3] [nM] | inhibition in vivo at 10 mg/kg [4] [%] | other results
1 | Fc1ccc(-c2ncsc2-c2ccncc2)cc1 | 800 |  |  |  | 
2 | Fc1ccc(-c2[nH]nnc2-c2ccncc2)cc1 | 1300 |  |  |  | 
3 | Nc1nc(N)c(F)c(-c2nc(-c3cccc(C(F)(F)F)c3)c(-c3ccncc3)[nH]2)c1F | 470 | 100000 | 54 | 21 | 
4 | Nc1nc(N)c(F)c(-c2cc(-c3ccncc3)c(-c3ccc(F)cc3)[nH]2)c1F | 4 | 6300 | 18 |  | 
5 | Fc1ccc(-c2nc[nH]c2-c2ccncc2)cc1 | 1000 |  |  |  | 
6 | Nc1nc(N)c(F)c(-c2nc(-c3ccncc3)c(-c3cc4ccccc4o3)[nH]2)c1F | 5 | 100000 | 27 | 1.8 | 
7 | Nc1nc(N)c(F)c(-c2nc(-c3ccncc3)c(-c3ccco3)[nH]2)c1F | 670 | 100000 | 294 | 28 | 
8 | Fc1ccc(-c2[nH]ccc2-c2ccncc2)cc1 | 800 |  |  |  | 

The next lines start with results.

Row | IC50 [1] [nM] | IC50 [2] [nM] | SMILES | IC50 [3] [nM] | inhibition in vivo at 10 mg/kg [4] [%] | other results
9 | 210 | 45000 | Nc1nc(N)c(F)c(-n2nc(-c3ccncc3)c(-c3ccc(F)cc3)n2)c1F |  |  | 
10 | 2100 | 100000 | Nc1nc(F)c(F)c(-c2nc(-c3ccc(F)cc3)c(-c3ccncc3)o2)c1F | 1930 |  | 
11 | 10000 | 10000 | Fc1ccc(-c2nn(-c3c(F)c(F)nc(F)c3F)nc2-c2ccncc2)cc1 |  |  | 
12 | 4 | 100000 | Nc1nc(F)c(F)c(-c2nc(-c3ccncc3)c(-c3ccc(F)cc3)[nH]2)c1F | 44 | 64 | inhibition in vivo at 25 mg/kg [5]: 71%
13 | 400 | 100000 | Nc1nc(N)c(F)c(-c2nc(-c3ccc(F)cc3)c(-c3ccncc3)o2)c1F | 373 | 81 | inhibition in vivo at 25 mg/kg [6]: 19%
14 | 100000 |  | Fc1ccc(-c2nc(-c3c(F)c(F)nc(F)c3F)oc2-c2ccncc2)cc1 |  |  | 
15 | 90 | > 100000 | Fc1ccc(-c2[nH]c(-c3c(F)c(F)nc(F)c3F)nc2-c2ccncc2)cc1 | 74 | 3 | 
16 | 16 | > 100000 | Nc1nc(N)c(F)c(-c2nc(-c3ccc(F)cc3)c(-c3ccncc3)[nH]2)c1F | 44 | 83 | Cmax [7]: 3.12 µM; bioavailability [8]: 49%; half-life [9]: 1 h; IC50 [10]: 250 nM; ED50 [11]: 10 mg/kg; ED50 [12]: 5 mg/kg; ED50 [13]: 43 mg/kg; Protective activity [14]: -38%; Protective activity [15]: -44%; Protective activity [16]: -44%; Protective activity [17]: -37%; Protective activity [18]: -17%; Protective activity [19]: -4%; Protective activity [20]: -15%; Protective activity [21]: -11%; Protective activity [22]: -42%; Protective activity [23]: -64%; Protective activity [24]: -58%; Protective activity [25]: -45%; ED50 [26]: 4 mg/kg
17 | 140 | 100000 | Nc1nc(N)c(F)c(-c2nc(-c3ccc(F)cc3)c(-c3ccncc3)s2)c1F | 31 |  | 
